ChEMBL document CHEMBL1140080, “Adamantyl-substituted retinoid-derived molecules that interact with the orphan nuclear receptor small heterodimer partner: effects of replacing the 1-adamantyl or hydroxyl group on inhibition of cancer cell growth, induction of cancer cell apoptosis, and inhibition of SRC homology 2 …” (J Med Chem, 2008)

Columns and labels:
[1] = target: T1, Nuclear receptor subfamily 0 group B member 2 (Homo sapiens, UniProt Q15466); test: Displacement of [5,5'-3H2]AHPN from human recombinant GST-SHP by liquid scintillation counting relative to 3-Cl-AHPC
T1 sequence (Q15466 whole entry): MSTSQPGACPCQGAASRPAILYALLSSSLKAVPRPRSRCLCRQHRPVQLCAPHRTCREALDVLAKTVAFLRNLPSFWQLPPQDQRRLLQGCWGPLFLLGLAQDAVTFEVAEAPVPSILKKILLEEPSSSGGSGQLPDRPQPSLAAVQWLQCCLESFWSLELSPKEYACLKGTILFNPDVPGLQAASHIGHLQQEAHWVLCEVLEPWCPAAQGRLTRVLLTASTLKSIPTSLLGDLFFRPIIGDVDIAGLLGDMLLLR
In short: (§1)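 Recombinant GST–human SHP was bound to glutathione–Sepharose beads and incubated 2 h with 5 nM [5,5′-3H2]AHPN with or without competitor (1.0, 5.0 or 50 μM). Beads were washed twice and counted. Displacement was expressed relative to 50 μM 3-Cl-AHPC set as 100%.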

[2] = target: T2, Nuclear receptor subfamily 0 group B member 2 (Homo sapiens) (UniProt Q15466); test: Displacement of [5,5'-3H2]AHPN from human recombinant GST-SHP at 50 uM by liquid scintillation counting relative to 3-Cl-AHPC; in short: as §1
T2 sequence (whole entry): T1 sequence (Q15466 whole entry)

[3] = target: T3, Tyrosine-protein phosphatase non-receptor type 11 (Homo sapiens, UniProt Q06124); test: Inhibition of SHP2 overexpressed in human KG1 cells; type: cell-based, KG-1
T3 sequence (Q06124 whole entry): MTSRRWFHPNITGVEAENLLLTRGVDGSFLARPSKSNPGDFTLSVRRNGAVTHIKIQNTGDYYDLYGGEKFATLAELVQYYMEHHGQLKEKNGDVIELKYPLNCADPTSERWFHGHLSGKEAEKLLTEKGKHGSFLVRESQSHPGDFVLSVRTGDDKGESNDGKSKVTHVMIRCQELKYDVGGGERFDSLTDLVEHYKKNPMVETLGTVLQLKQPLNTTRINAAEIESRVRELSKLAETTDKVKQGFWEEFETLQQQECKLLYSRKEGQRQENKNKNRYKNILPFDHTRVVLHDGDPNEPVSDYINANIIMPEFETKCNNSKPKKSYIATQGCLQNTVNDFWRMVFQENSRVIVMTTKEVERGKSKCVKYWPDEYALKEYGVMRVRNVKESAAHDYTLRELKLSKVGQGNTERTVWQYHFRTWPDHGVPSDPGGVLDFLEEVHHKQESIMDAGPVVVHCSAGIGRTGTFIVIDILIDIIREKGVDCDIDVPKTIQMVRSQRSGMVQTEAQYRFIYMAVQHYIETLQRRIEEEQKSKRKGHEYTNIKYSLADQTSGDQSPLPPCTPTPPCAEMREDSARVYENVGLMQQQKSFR
In short: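 Shp-2 PTP activity was measured as hydrolysis of the fluorogenic substrate 6,8-difluoro-4-methylumbelliferyl phosphate in the presence of analogue in Me2SO or Me2SO alone (final concentration 5%).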

KG-1 [4] = test: Induction of apoptosis in human KG1 cells at 1.0 uM […] by acridine orange staining; type: functional
KG-1 [5] = test: Induction of apoptosis in human KG1 cells at 5.0 uM […] by acridine orange staining; type: functional
KG-1 [6] = test: Induction of apoptosis in human KG1 cells at 25 uM […] by acridine orange staining; type: functional
[7] = Antiproliferative activity against human KG1 AML cells after 48 hrs by MTT assay; type: functional, cell-based; conditions: in the assay text read “by hemocytometer cell counting” for “by MTT assay”
In short: (§2)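 KG-1 cells in 5% FBS medium attached overnight, then treated 48 h with analogue in Me2SO or Me2SO alone (final 0.1%). Cells were harvested and counted by hemocytometer in triplicate wells. Highest concentration evaluated was 5 μM.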

DU-145 [8] = test: Antiproliferative activity against human DU145 cells after 72 hrs by MTT assay; type: functional, cell-based; conditions: DU-145, 72 h
In short: (§3)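 Cells attached for 24 h, then exposed 72 h to analogue in Me2SO or Me2SO alone (final Me2SO 0.1%), with media and compound renewed after 48 h. Viable cells were measured by MTS tetrazolium reduction in three replicates. Top concentration tested per compound was 2.5, 5, 10, 20 or 100 μM.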

MDA-MB-231 [9] = test: Antiproliferative activity against human MDA-MB-231 cells after 72 hrs by MTT assay; type: functional, cell-based; conditions: MDA-MB-231, 72 h; in short: as §3
[10] = Antiproliferative activity against human H292 cells after 72 hrs by MTT assay; type: functional, cell-based; conditions: NCI-H292, 72 h; in short: as §3
[11] = Antiproliferative activity against human KG1 AML cells at 5 uM after 48 hrs by MTT assay; type: functional; conditions: in the assay text read “by hemocytometer cell counting” for “by MTT assay”; in short: as §2
DU-145 [12] = test: Antiproliferative activity against human DU145 cells at 5 uM after 72 hrs by MTT assay; type: functional; conditions: DU-145, 72 h; in short: as §3
MDA-MB-231 [13] = test: Antiproliferative activity against human MDA-MB-231 cells at 5 uM after 72 hrs by MTT assay; type: functional; conditions: MDA-MB-231, 72 h; in short: as §3
[14] = Antiproliferative activity against human H292 cells at 5 uM after 72 hrs by MTT assay; type: functional; conditions: NCI-H292, 72 h; in short: as §3
[15] = Antiproliferative activity against human H292 cells at 100 uM after 72 hrs by MTT assay; type: functional; conditions: NCI-H292, 72 h; in short: as §3
DU-145 [16] = test: Antiproliferative activity against human DU145 cells at 100 uM after 72 hrs by MTT assay; type: functional; conditions: DU-145, 72 h; in short: as §3
MDA-MB-231 [17] = test: Antiproliferative activity against human MDA-MB-231 cells at 100 uM after 72 hrs by MTT assay; type: functional; conditions: MDA-MB-231, 72 h; in short: as §3
[18] = Induction of apoptosis in human HL60R cells at 0.1 uM after 24 hrs by acridine orange staining; type: functional
In short: (§4)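 KG-1, HL-60R (24 h) or MDA-MB-231 (96 h) cells in 5% FBS medium attached overnight, then were treated with analogue in Me2SO or vehicle (final 0.1% Me2SO). Apoptotic cells were scored by acridine orange staining on at least three replicates. Tested concentrations were 0.1–5.0 μM, plus 25 μM for KG-1.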

[19] = Induction of apoptosis in human HL60R cells at 1.0 uM after 24 hrs by acridine orange staining; type: functional; in short: as §4
MDA-MB-231 [20] = test: Induction of apoptosis in human MDA-MB-231 cells at 1.0 uM after 96 hrs by acridine orange staining; type: functional; in short: as §4
MDA-MB-231 [21] = test: Induction of apoptosis in human MDA-MB-231 cells at 2.0 uM after 96 hrs by acridine orange staining; type: functional; in short: as §4
[22] = Growth inhibition of human HL60R cells at 0.1 uM after 24 hrs by hemocytometer; type: functional; conditions: read-out: GI
In short: (§5)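 HL-60R cells in medium with 5% FBS attached overnight, then received analogue in Me2SO or vehicle (final Me2SO 0.1%) for 24 h. Cells were harvested and counted in triplicate wells with a hemocytometer.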

[23] = Growth inhibition of human HL60R cells at 1.0 uM after 24 hrs by hemocytometer; type: functional; conditions: read-out: GI; in short: as §5
[24] = Growth inhibition of HMVE cells after 72 hrs by alamar blue method; type: cell-based; conditions: Homo sapiens
[25] = Growth inhibition of HMVE cells at 0.5 uM after 72 hrs by alamar blue method; type: cell-based; conditions: human, HMVE cells; read-out: GI
[26] = Antiproliferative activity against human H292 cells at 10 uM after 72 hrs by MTT assay; type: functional; conditions: NCI-H292, 72 h; in short: as §3
DU-145 [27] = test: Antiproliferative activity against human DU145 cells at 10 uM after 72 hrs by MTT assay; type: functional; conditions: DU-145, 72 h; in short: as §3
MDA-MB-231 [28] = test: Antiproliferative activity against human MDA-MB-231 cells at 10 uM after 72 hrs by MTT assay; type: functional; conditions: MDA-MB-231, 72 h; in short: as §3
KG-1 [29] = test: Induction of apoptosis in human KG1 cells after 48 hrs by acridine orange staining; type: functional, cell-based; conditions: KG-1, 48 h

Activity [2] [%] | IC50 [3] [µM] | IC50 (DU-145 [8]) [µM] | IC50 (MDA-MB-231 [9]) [µM] | SMILES | Activity (KG-1 [4]) [%] | Activity (KG-1 [5]) [%] | IC50 [7] [µM] | IC50 [10] [µM] | Activity [11] [%] | further results
90 | 5.37 | > 5 | > 5 | CCC(CC)(CC)c1cc(-c2ccc(/C=C/C(=O)O)cc2Cl)ccc1O | 3 | 4 | > 5 | > 5 | 0 | IC50 [1]: 8 µM; Activity (KG-1 [6]): 14%; inhibition at 5 µM (DU-145 [12]): 2%; inhibition at 5 µM (MDA-MB-231 [13]): 2%; inhibition at 5 µM [14]: 5%
90 | 2.11 | 16 | 67 | O=C(O)/C=C/c1ccc(-c2ccc(F)c(C34CC5CC(CC(C5)C3)C4)c2)c(Cl)c1 | 0 | 0 | > 5 | 6 | 0 | inhibition at 100 µM [15]: 95%; IC50 [1]: 1 µM; inhibition at 100 µM (DU-145 [16]): 84%; inhibition at 100 µM (MDA-MB-231 [17]): 83%
 |  |  |  | O=C(O)c1ccc2cc(-c3cccc(C45CC6CC(CC(C6)C4)C5)c3)ccc2c1 |  |  |  |  |  | Activity [18]: 2%; Activity [19]: 2%; Activity (MDA-MB-231 [20]): 2%; Activity (MDA-MB-231 [21]): 7%; inhibition of growth at 0.1 µM [22]: 4%; inhibition of growth at 1 µM [23]: 8%; IC50 [24]: > 0.5 µM; inhibition at 72 h, 0.5 µM [25]: 36%
 | 500 | > 100 | > 100 | O=C(O)/C=C/c1ccc(-c2ccc(F)cc2)c(Cl)c1 | 0 | 0 | > 5 | 47 | 7 | inhibition at 100 µM [15]: 60%; inhibition at 10 µM [26]: 18%; inhibition at 100 µM (DU-145 [16]): 23%; inhibition at 10 µM (DU-145 [27]): 15%; inhibition at 100 µM (MDA-MB-231 [17]): 9%; inhibition at 10 µM (MDA-MB-231 [28]): 0%
 |  |  |  | Cc1c(-c2ccc(O)c(C34CC5CC(CC(C5)C3)C4)c2)ccc2cc(C(=O)O)ccc12 |  |  |  |  |  | Activity [18]: 29%; Activity [19]: 70%; Activity (MDA-MB-231 [20]): 28%; Activity (MDA-MB-231 [21]): 43%; IC50 [24]: 0.34 µM; inhibition at 72 h, 0.5 µM [25]: 65%
61 | 1.83 | 1.3 | 4 | Nc1ccc(-c2ccc(/C=C/C(=O)O)cc2Cl)cc1C12CC3CC(CC(C3)C1)C2 | 10 |  | 5 | 6 | 50 | IC50 (KG-1 [29]): 9.3 µM; inhibition at 5 µM (DU-145 [12]): 79%; inhibition at 5 µM (MDA-MB-231 [13]): 61%; inhibition at 5 µM [14]: 45%
85 | 3.91 | 7.9 | 9.8 | O=C(O)/C=C/c1ccc(-c2ccc(O)c(C34CC5CC(CC3C5)C4)c2)c(Cl)c1 | 2 | 16 | 0.92 | 6.8 | 94 | inhibition at 10 µM [26]: 69%; IC50 (KG-1 [29]): 230 µM; inhibition at 10 µM (DU-145 [27]): 59%; inhibition at 10 µM (MDA-MB-231 [28]): 51%
